HePTP inhibitor: blocks human HePTP tyrosine phosphatase. 110,000 tested, 0.64% active. inhibition, % at 20 µM. recombinant HePTP phosphatase activity, OD absorbance; in the data active = inhibition above about 50%;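 note: plate controls were vehicle for no effect and reference inhibitor for full effect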
Ecoli tolC: E. coli tolC mutant growth inhibition. E. coli BW25113 tolC mutant growth, OD615. growth inhibition, % at 10 µM (by protocol). 65,000 tested, 2.2% active. AID 573;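 active = growth inhibition at or above a cutoff equal to the mean over every tested compound plus 3 SD, cut at about 60% in these data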;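 note: growth measured after 20 h incubation at 37 °C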
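signal = optical density read at 615 nm | test system = E. coli ΔtolC::kan strain BW25113 | timing = 20 h compound exposure of bacteria at 37 °C | buffer or medium = LB medium plus 50 µg/mL kanamycin | compound dosing = 10 µM final, single dose | evaluation = % inhibition of E. coli growth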
PLAP activator: activators of human placental alkaline phosphatase. P05187. purified PLAP enzyme, luminescent substrate read-out; hits give high values. activation fold at 20 µM. 96,000 tested, 1.2% active; in the data active = activation fold above about 2
Target sequence (P05187 whole entry, looked up): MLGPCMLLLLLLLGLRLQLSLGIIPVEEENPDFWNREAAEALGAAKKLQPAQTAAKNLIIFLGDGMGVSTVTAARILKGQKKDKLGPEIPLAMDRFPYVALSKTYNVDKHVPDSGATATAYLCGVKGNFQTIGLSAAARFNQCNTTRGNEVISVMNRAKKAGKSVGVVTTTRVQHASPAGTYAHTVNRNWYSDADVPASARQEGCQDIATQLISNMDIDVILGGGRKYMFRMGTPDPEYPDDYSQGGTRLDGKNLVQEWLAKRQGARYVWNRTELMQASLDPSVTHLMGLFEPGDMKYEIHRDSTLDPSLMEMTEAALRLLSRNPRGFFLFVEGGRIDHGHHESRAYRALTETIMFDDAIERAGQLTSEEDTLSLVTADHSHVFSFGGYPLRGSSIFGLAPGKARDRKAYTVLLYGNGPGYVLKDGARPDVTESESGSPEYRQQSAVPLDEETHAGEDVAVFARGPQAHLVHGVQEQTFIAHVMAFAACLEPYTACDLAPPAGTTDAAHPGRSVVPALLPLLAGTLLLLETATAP
PostGolgi yeast: growth inhibition of a yeast mutant, post-Golgi transport screen | post-Golgi transport phenotypic cell assay | 98,000 tested, 0.9% active | AID 739 | inhibition, % at 10 µM;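 note: yeast cells grown in 1536-well plates; yeast grown about 18 h at 30C before absorbance read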
PostGolgi ctrl: growth of the yeast control strain, post-Golgi counter-screen; 98,000 tested, 5% active; inhibition, % at 10 µM; efflux-deficient yeast background strain, growth absorbance A615, 16 h
E coli WT exp: E. coli BW25113 growth inhibition, expanded screen. OD600 absorbance. growth inhibition, % at 100 µM. 98,000 tested, 0.15% active;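 active = growth inhibition above about 50% at one test dose, limit read from the data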;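 note: growth measured after 20 h incubation at 37 °C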
* = called active by the depositor; . = no result shown; ! = not confirmed by another sample. In the library only some 5.5% were active in any assay of this set; here they are far more common. Cut-off read from the data, not from the text of the source, unless noted: active = inhibition above about 30%; inactive = the rest.

SMILES	HePTP inhibitor	Ecoli tolC	PLAP activator	PostGolgi yeast	PostGolgi ctrl	E coli WT exp
Cc1cccc(NC(=O)C(=O)NCc2ccccc2Cl)c1C	7	.	.	.	.	.
COc1ccc(-c2nc(-c3ccccc3)c(-c3cccs3)[nH]2)cc1OC	.	.	2*	4	34*	-9
Cc1nc(CSc2nc3[nH]ncc3c(=O)n2-c2ccccc2)cs1	9	8	2.3*	12	-1	-1
O=C(Nc1nccs1)c1sc2cc(Cl)ccc2c1Cl	.	.	1.2	17	11	-13
O=C(Nc1ccccc1)Nc1cc(Cl)cc(Cl)c1	.	.	0.9	9	56*	14
CCc1nc2oc3ccccc3c(=O)c2c(=O)n1-c1ccccc1	8	-22	0.9	-6	30*	-1
Cc1ccc(N2C(=O)/C(=C/c3cc(C)n(-c4cccnc4)c3C)C(=O)NC2=S)cc1C	15	.	.	.	.	.
CC(C)Cn1c(-c2cccs2)nc2nc3ccccc3nc21	5	37	1.1	-1	38*	3
COc1cccc(C(=O)Oc2c(CN3CCOCC3)cc(Cl)c3cccnc23)c1	.	.	2.6*	-1	3	40
Cc1ccc(C2CC2c2n[nH]c(=S)n2-c2ccc(C)cc2)cc1 (stereo unspecified)	.	.	2.1*	4	23	4
CC1(C)CC(=O)C2=C(C1)c1c(ccc3ccccc13)NC2c1cc2c(cc1Cl)OCO2 (stereo unspecified)	2	.	.	.	.	.
O=c1c2c3n(c(=S)nc2[nH]n1-c1ccccc1)CCCCC3	.	.	0.9	7	62*	1
COc1ccc(C(=O)/C=C/Nc2ccccc2O)cc1	-5	.	.	.	.	.
CC(=O)Nc1ccc(S(=O)(=O)Nc2ccc(C(=O)Nc3nccs3)cc2)cc1	5	.	.	.	.	.
Cc1ccc(C(=O)/C=C/c2cn(Cc3ccccc3)c3ccccc23)cc1	-2	.	.	.	.	.
CC(=O)C1=C(O)C(=O)N(CC2CCCO2)C1c1ccc(F)cc1 (stereo unspecified)	-5	.	.	.	.	.
CC(C)(C)c1ccc(-c2cc(C(=O)NNC(=O)Nc3ccccc3)c3ccccc3n2)cc1	.	.	2.1*	8	17	-7
Cc1nnc(C)n1/N=C/c1ccccc1Br	1	.	.	.	.	.
C=CCOC(=O)C(C#N)c1nc2ccccc2nc1N1CCN(Cc2ccccc2)CC1 (stereo unspecified)	10	100*	1.5	-6	8	-8
Cc1ccc(CN2CC(C(=O)Nc3ccc(S(=O)(=O)Nc4cc(C)nc(C)n4)cc3)CC2=O)cc1 (stereo unspecified)	8	1	1.2	-20	33*	5
Cc1ccc(C(=O)NCc2ccc(Cl)c(Cl)c2)o1	-11	43	0.9	3	4	22
Cc1cc(C)n2nc(SCc3cc(=O)oc4ccc5ccccc5c34)nc2n1	.	.	1	24	9	-1
COc1ccc(/C(C)=N/NC(=O)c2nc(C)cc(C)n2)cc1	.	.	2*	-6	11	1
CCOC(=O)C1=C(C)NC(SCC(=O)Nc2cc(C)on2)=C(C#N)C1c1cccs1 (stereo unspecified)	-1	94*	0.9	6	-18	-1
O=C(Nc1ccc(Cl)cc1)c1cccs1	.	.	1.3	23	15	35
SMILES	HePTP inhibitor	Ecoli tolC	PLAP activator	PostGolgi yeast	PostGolgi ctrl	E coli WT exp
CCOC(=O)C(C)Sc1nc2c(c(=O)[nH]c(=O)n2C)n1Cc1ccc(Cl)cc1 (stereo unspecified)	-1	23	1.3	3	32*	1
Cc1cc(OCC(=O)NNC(=O)c2ccccc2C)ccc1Br	-13	.	.	.	.	.
Cc1nc(SCC(=O)Nc2nnc(-c3ccccc3)s2)n[nH]1	2	.	.	.	.	.
COc1cc(-c2nc3nnc(C)n3[nH]2)cc(OC)c1OC	-6	.	.	.	.	.
Cc1ccc(OCC(=O)N2CCN(C(=O)Cc3ccccc3)CC2)cc1	2	-2	1.1	3	31*	3
O=C(O)C1C2CCC(C2)C1C(=O)Nc1nc2c(s1)CCCC2 (stereo unspecified)	11	.	.	.	.	.
COc1ccccc1N1CCN(C(=O)COc2cccc(C)c2)CC1	-14	.	.	.	.	.
CCN1CCN(C(=O)C2c3cc(OC)c(OC)cc3C(=O)N3CCc4ccccc4C23)CC1 (stereo unspecified)	6	-25	1.3	8	8	7
COc1cccc2cc(C(=O)Nc3c(C)n(C)n(-c4ccccc4)c3=O)c(=O)oc12	8	.	.	.	.	.
O=C1CC(N(Cc2ccc3c(c2)OCO3)C(=S)Nc2ccccc2)C(=O)N1c1ccc(F)cc1 (stereo unspecified)	0	.	.	.	.	.
CCNC(=O)n1nccc1C(C)Oc1ccc(Cl)cc1 (stereo unspecified)	.	.	0.9	3	7	6
O=C(CCCOc1ccc(Cl)cc1Cl)N1CCN(Cc2ccccc2)CC1	2	.	.	.	.	.
Cc1cc(C(=O)Nc2ccc(N(C)C)cc2)ccc1[N+](=O)[O-]	-2	.	.	.	.	.
COc1ccccc1-c1nnc(NC(=O)c2ccc(S(=O)(=O)N(C)Cc3ccccc3)cc2)o1	9	95*	.	17	7	-13
CCC(CC)C(=O)Nc1cccc(C(=O)NCc2ccco2)c1	-7	4	1.1	-5	42*	7
CCCC1CCc2c(sc(NC(=O)C3c4ccccc4Oc4ccccc43)c2C(N)=O)C1 (stereo unspecified)	7	.	.	.	.	.
CC(C)Oc1ccc(C(=O)NCc2cccnc2)cc1	104*!	-5	1	-7	8	8
CC1=NN(c2ccccc2)C(=O)/C1=C\c1ccc(-c2ccc3c(c2)C(=O)NC3=O)o1	12	.	.	.	.	.
O=C1NC(=S)N/C1=C/c1ccc(-c2cc([N+](=O)[O-])ccc2Cl)o1	80*	.	.	.	.	.
CCC1CCCCN1S(=O)(=O)c1ccc2c(c1)CCN2C(=O)C1CCC1 (stereo unspecified)	10	84*	1.2	1	68*	-6
Cc1ccc(CNC(=O)C2(NC(=O)Nc3ccc(C)cc3)CCCCC2)cc1	.	.	0.9	-3	10	-21
O=C(c1ccccc1F)N1CCN(c2c(Cl)cccc2[N+](=O)[O-])CC1	3	.	.	.	.	.
COc1ccc(C2C3=C(CC(C)(C)CC3=O)OC3=C2C(=O)CC(C)(C)C3)cc1C(=O)O	6	.	.	.	.	.
O=C(Nc1sc2c(c1C(=O)c1ccc(Cl)cc1)CCCC2)c1cccnc1	.	.	1.4	8	40*	-10
COc1cccc(C(=O)NCCn2ccc3ccccc32)c1	9	12	0.9	-7	40*	5
SMILES	HePTP inhibitor	Ecoli tolC	PLAP activator	PostGolgi yeast	PostGolgi ctrl	E coli WT exp
Cc1nc2ncnn2c(C)c1CCC(=O)N1CCN(c2ccccn2)CC1	0	-12	1.1	-6	-6	7
COc1ccc(-c2n[nH]c(C(F)(F)F)c2-c2cc3ccccc3o2)c(O)c1	.	100*	2*	104*	102*	17
O=C(c1ccc2c(c1)OCO2)N1CCN(c2ccc(Cl)cc2)CC1	102*!	18	1.5	8	6	-3
O=C(O)c1ccc(-n2ncc(Cl)c(Cl)c2=O)cc1	5	.	.	.	.	.
CC(C)(C)c1nn(-c2ccccc2)c2[nH]c(=O)c(CNCc3ccco3)cc12	7	11	2.4*	17	1	-14
O=C(Nc1nnc(-c2ccccc2)o1)c1ccc(Cl)cc1	-3	99*	1	110*	74*	49
CCN(CC)C(=O)c1sc(NC(=O)c2ccc([N+](=O)[O-])cc2)c(C(=O)OC(C)C)c1C	-2	.	.	.	.	.
